# Screens deposited in PubChem BioAssay by several laboratories.
# A selection: hits, their analogues and other compounds. The true share with any hit is near 3.5%.
# Efa HMGR inh – blocks class II HMG-CoA reductase of Enterococcus faecalis. purified E. faecalis HMGR, NADPH absorbance 340 nm kinetic. inhibition, % at 10 µM. 190,000 compounds, 0.41% hits. AID 1066;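 active = inhibition above a set limit, the median over all tested compounds plus 3 SD, cut at about 9.5% in these data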;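 note: enzyme runs in reverse so mevalonate oxidation gives rising NADPH absorbance; 0% = complete reaction with DMSO and 100% = background rate lacking mevalonate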
# RAM inhibit – blocks the yeast RAM network | inhibition, % at 50 µM | S. cerevisiae dse1pr::URA3 reporter, 5-FOA growth OD615, 2 d; analog-sensitive cbk1-as2 kinase mutant strain | 190,000 compounds, 1.8% hits | AID 868;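 active = inhibition above a set limit, 3 SD over mean compound inhibition, cut at about 8.4% in these data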;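 note: 0% = DMSO-only wells with no growth and 100% = 10 µM 1-NA-PP1 full growth; inhibition rescues growth on 5-FOA so higher OD means more RAM inhibition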
# MT stabilizer – microtubule stabilization, imaging screen. 200,000 compounds, 0.83% hits. % tubulin-high responders, % at 10 µM. HeLa tubulin immunostaining HCS, 24 h; share of cells brighter than vehicle mean+2SD. AID 2205;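 active = plate Z-score above 3 for both tubulin-high and condensed-nucleus cell shares, with cell loss under 80%, at 10 µM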;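 note: anti alpha tubulin signal scored within the nucleus-defined area of each cell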
# bCat nuc transl – beta-catenin nuclear translocation modulation | nuclear translocation activity, % at 5 µM | HeLa beta-catenin nuclear translocation, immunofluorescence imaging | 190,000 compounds, 0.3% hits;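 active = nuclear translocation activity above 50% at 5 µM, with a well cell count of 50 or more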;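 note: per-cell ratio of nuclear to cytoplasmic median beta-catenin stain intensity; plate controls were DMSO negative control for no effect and GSK-3 inhibitor IX positive control for full effect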
#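 Test system: human HeLa cell line; Doses: 5 µM primary, 0.02–20 µM confirmation; Incubation: 24 h compound exposure, 37°C; Detection: beta-catenin immunofluorescence imaging with DAPI; Read-out: beta-catenin nuclear/cytoplasmic ratio, % activation.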
# Yeast lifespan up – yeast lifespan extension. AID 775. S. cerevisiae growth with nicotinamide, OD615; deaD strain in restrictive glucose medium. inhibition of the nicotinamide effect, % at 10 µM. 130,000 compounds, 0.68% hits;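 active = inhibition above a set limit, placed 3 SD over the median of all compounds, cut at about 26% in these data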;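 note: 0% = nicotinamide-treated wells and 100% = cells grown without nicotinamide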
#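 Assay system: DeaD-strain S. cerevisiae. Medium: CSMM-D glucose medium, restrictive. Reagent: nicotinamide, 1.5 mM, co-present with compound. Compound: 10 µM single point, 0.25% DMSO. Schedule: culture preincubation 4 h, compound exposure 48 h, both 30 °C. Detection: absorbance at 615 nm.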
# Yeast growth inh – reduces growth of yeast BB579 in restrictive medium; 140,000 compounds, 0.51% hits; AID 804; S. cerevisiae BB579 growth, OD615, 48 h; inhibition, % at 10 µM;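 active = inhibition above a set limit, 3 SD over the mean compound inhibition, cut at about 44% in these data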
#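 test system = yeast BB579 (DeaD) | buffer or medium = restrictive CSMM-D medium | doses = single compound dose of 10 µM, 0.25% DMSO final | times = 4 h preincubation and 48 h exposure at 30 °C | technique = culture absorbance at 615 nm | benchmarks = amphotericin B 10 µg/mL, positive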
# * marks the source's active call; other numbers are inactive results; . = no result shown.
SMILES,Efa HMGR inh,RAM inhibit,MT stabilizer,bCat nuc transl,Yeast lifespan up,Yeast growth inh
CCc1cc(=O)oc2cc3occ(-c4ccc(OC)c(F)c4)c3cc12,-6,3,10,66*,-8,-20
CCc1ccc(S(=O)(=O)NCc2cn3ccsc3n2)s1,-4,2,2,-1,-4,18
O=C(NNC(=S)NC(=O)C12CC3CC(CC(C3)C1)C2)c1ccncc1,-2,-1,3,0,-3,74*
CCOC(=O)c1[nH]c2ccc(OC)cc2c1NC(=S)N1CCN(C(=O)OCC)CC1,-3,2,3,0,.,.
COc1cc(S(=O)(=O)Nc2ccccc2C)ccc1NC(=O)c1ccncc1,16*,1,4,3,.,.
CCOC(=O)c1[nH]cnc1C(=O)Nc1ccc(F)cc1,-3,2,1,1,.,.
CC(C(=O)O)n1cc(Cl)cn1 (stereo not drawn),2,0,6,0,.,.
O=c1[nH]c(O)c(/C=C2\C=Nc3ccccc32)[nH]1,.,.,.,0,.,.
CCOC(=O)c1c(N)sc(C(O)(C(F)(F)F)C(F)(F)F)c1-c1ccc(Cl)cc1,-3,-1,2,.,-12,52*
CCCC(=O)Nc1ccc(NC(=S)NC(=O)c2ccccc2[N+](=O)[O-])cc1,-11,1,10*,.,-3,-3
COC(=O)C1=C(C)N(C)C(C)=C(C(=O)OC)C1c1ccc(C(=O)OC)cc1,-3,0,2,-5,-7,-33
Cc1ccc(C)c2c1cc(C)c1nnc(SCC(=O)c3cccs3)n12,-5,11*,6,0,-3,-15
O=C(N/N=C/c1ccsc1)c1cc(-c2ccncc2)nc2ccccc12,-1,1,13*,11,8,-27
COc1ccc(S(=O)(=O)N2c3ccccc3OCC2C(C)(C)C)cc1 (stereo not drawn),2,4,14*,9,.,.
COc1cccc(N/C(N)=N/c2nc(CSc3ccccn3)cc(=O)[nH]2)c1,-9,5,5,-2,.,.
CCN(CC)CCCNC(=O)CSc1nc(C)cc(C)n1,-4,1,4,-3,.,.
CCOc1ccccc1NC(=O)NC(C)c1ccncc1 (stereo not drawn),-1,-1,3,2,.,.
CC(C)(C)OC(=O)CNC(=O)c1nc[nH]c1C(=O)NCC(=O)OC(C)(C)C,.,.,.,0,.,.
CC(C)(C)OC(=O)N1CCC[C@H]1C(=O)N/N=C/c1cccc2nccnc12,.,.,.,1,.,.
Cc1cc2ccc(C)c(C)c2nc1SCC(=O)c1cccs1,-3,8.6*,1,-3,-7,-72
CC(=O)N1N=C(N)SC12CCCC2,11*,0,2,0,.,.
Cc1ccccc1OCCCN1C(=O)C(=O)c2cccc(C)c21,-1,-1,8,0,-16,83*
Cc1nc(/C(N)=N/OC(=O)Cc2ccccc2)no1,2,1,2,-2,.,.
COc1cc(NC(=O)c2ccc(NS(=O)(=O)c3c(C)noc3C)cc2)cc(OC)c1,1,11*,1,-1,-2,-39
Cc1ccccc1C=Nc1ccccc1C(N)=O,0,2,22*,28,-2,-8
Cc1ccc(S(=O)(=O)N2CCCCC2)cc1NC(=O)COC(=O)Cc1ccc(Cl)cc1,-2,2,3,0,2,-9
CCN1/C(=C/c2ccc3cc(C)ccc3[n+]2CC)Sc2cc(C)c(C)cc21,-6,1,15,4,.,.
O=C(NCCC1CC1(Cl)Cl)Nc1ccccc1 (stereo not drawn),.,.,.,1,.,.
COCCCNC(=S)N1CCCN(c2nc3cc(C)c(C)cc3cc2C#N)CC1,1,4,0,0,.,.
O=C(Nc1cccc(N=Cc2cc(Cl)cc(Br)c2O)c1)c1ccco1,0,-1,2,-1,7,56*
